In the library only some 0.97% were active in any assay of this set; here they are far more common.
GASC-1 inh – inhibitors of human GASC-1 (JMJD2C) demethylase; 330,000 compounds, 0.069% hits; inhibition, % at 2.35 µM; GST-JMJD2C(1-420) H3K9me3 demethylation, DELFIA europium; Q9H3R0; AID 2099;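 active = more than half of a compound's replicate wells show inhibition beyond 50%, single wells judged on their own value; inconclusive = some, but no more than half, of replicates pass 50% inhibition; inactive = no replicate passes 50% inhibition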;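 note: signal counts dimethyl H3K9 product captured on neutravidin plate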
Target sequence (Q9H3R0 1-420 limits assumed): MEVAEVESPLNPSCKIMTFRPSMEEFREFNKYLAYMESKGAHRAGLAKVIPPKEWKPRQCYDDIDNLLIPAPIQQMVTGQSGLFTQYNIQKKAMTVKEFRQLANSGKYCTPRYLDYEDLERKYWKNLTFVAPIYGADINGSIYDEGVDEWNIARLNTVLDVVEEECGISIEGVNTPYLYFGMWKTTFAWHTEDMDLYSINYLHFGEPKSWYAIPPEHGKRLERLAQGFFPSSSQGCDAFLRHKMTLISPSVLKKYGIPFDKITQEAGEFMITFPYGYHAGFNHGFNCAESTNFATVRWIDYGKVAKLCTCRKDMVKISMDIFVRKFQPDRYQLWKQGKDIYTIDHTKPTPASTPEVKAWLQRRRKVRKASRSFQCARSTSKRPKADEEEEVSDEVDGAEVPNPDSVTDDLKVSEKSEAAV
A3G deaminase – inhibitors of human APOBEC3G DNA deaminase; Q9HC16; 330,000 compounds, 0.28% hits; inhibition, % at 20 µM; recombinant A3G, ssDNA deamination FAM/TAMRA fluorescence;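 active = inhibition of at least 40% at 20 µM, with no more than 30% in the related APOBEC3A deaminase screen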
APOBEC3A inh – human APOBEC3A DNA deaminase inhibition | P31941 | recombinant A3A, FAM/TAMRA ssDNA deamination fluorescence | inhibition, % at 20 µM | 330,000 compounds, 0.41% hits;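 active = at least 40% inhibition at 20 µM here, with at most 30% in a related deaminase screen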
UCH37 DUB inh – human UCH37 deubiquitinating enzyme inhibition | Q9Y5K5 | purified proteasome/UCH37, Ub-AMC cleavage fluorescence | inhibition, % (test concentration not listed) | 330,000 compounds, 0.33% hits;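 active = mean inhibition over replicate wells above about 20%, limit read from the data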
Target sequence (Q9Y5K5 whole entry, looked up): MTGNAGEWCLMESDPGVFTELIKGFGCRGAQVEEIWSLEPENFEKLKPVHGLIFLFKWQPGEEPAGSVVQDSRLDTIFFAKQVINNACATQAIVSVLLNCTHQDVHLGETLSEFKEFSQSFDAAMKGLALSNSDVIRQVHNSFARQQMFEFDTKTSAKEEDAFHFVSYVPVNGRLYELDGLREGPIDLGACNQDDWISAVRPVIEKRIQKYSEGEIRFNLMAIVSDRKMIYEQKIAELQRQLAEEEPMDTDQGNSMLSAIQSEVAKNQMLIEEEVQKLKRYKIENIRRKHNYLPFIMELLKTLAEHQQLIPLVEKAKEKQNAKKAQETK
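Signal – fluorescence, ex 355 nm, em 460 nm · System – Proteasome-bound UCH37 · Input – 0.15 nM proteasome as dispensed · Timing – 30 min preincubation with enzyme, 25 min cleavage at room temperature · Read-out basis – percent inhibition of cleavage signal versus uninhibited and no-proteasome wells · Medium – Tris-HCl pH 7.4 with ATP-MgCl2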
Each line names hits and unclear results; the compound was inactive in the other large screens.

CC1(c2nnc(Cc3ccccc3)o2)CC(c2ccc(C#N)cc2)=NO1 (stereo not given)	none
COC(=O)/C=C1/S/C(=N/NC(=O)c2ccc(OC)cc2)NC1=O	UCH37 DUB inh 25
Cc1csc(N)n1	UCH37 DUB inh 21
CCNc1nc(NCC)n2c(SCC(=O)O)nnc2n1	UCH37 DUB inh 34
O=C(CON=Cc1ccc(OC(F)F)cc1)NC1CCCC1	none (no result: GASC-1 inh, A3G deaminase, APOBEC3A inh)
CNC(=S)NN=C(C)c1cccc([N+](=O)[O-])c1	none (no result: GASC-1 inh, A3G deaminase, APOBEC3A inh)
CCOC(=O)C1=C(C)NC(=O)NC1c1c(C)nn(-c2ccccc2)c1Cl (stereo not given)	GASC-1 inh 60
Cc1ccc(C2=N/C(=C/N3CCOCC3)C(=O)O2)cc1	UCH37 DUB inh 20
CCC(C(=O)O)N1C(=O)/C(=C/c2cccn2C)SC1=S (stereo not given)	UCH37 DUB inh 23 (no result: A3G deaminase, APOBEC3A inh)
O=C(NC1CCCc2ccccc21)c1ccc(Br)cc1 (stereo not given)	GASC-1 inh 58
COc1ccc(S(=O)(=O)Nc2cccc3c2O[C@H](CN(C)Cc2ccc(C(=O)O)cc2)[C@@H](C)CN([C@H](C)CO)C3=O)cc1	GASC-1 inh 58
CN(C)/C=C1\N=C(c2ccccc2)OC1=O	UCH37 DUB inh 20
COC(=O)c1sc(NC(=O)C2CCCO2)c(C(=O)OC)c1C (stereo not given)	none
CCOC(=O)C1=C(C)N(C)C(=O)NC1c1c(C)nn(-c2ccc(C)cc2)c1Cl (stereo not given)	none
CCCCCCCCCCCCCCCCn1cc[n+](C)c1	UCH37 DUB inh 76
COc1ccccc1/C=C/C=NNC(=O)Cc1cccn1C	none (no result: GASC-1 inh, A3G deaminase, APOBEC3A inh)
CCN(CC)c1ccc(C=c2sc3nnc(-c4ccccc4C)n3c2=O)cc1	none (no result: GASC-1 inh, A3G deaminase, APOBEC3A inh)
O=C(O)CN1C(=O)/C(=C\c2cc(Br)ccc2OCc2ccc(Cl)cc2)SC1=S	UCH37 DUB inh 23 (no result: A3G deaminase, APOBEC3A inh)
Cn1c(=O)c2[nH]c(N=NN3CCCCC3)nc2n(C)c1=O	UCH37 DUB inh 22 (no result: GASC-1 inh, A3G deaminase, APOBEC3A inh)
O=C1C(=O)N(CCCN2CCOCC2)C(c2ccc(F)cc2)/C1=C(/O)c1ccccc1 (stereo not given)	UCH37 DUB inh 23
CCCCNC(=S)NN=Cc1ccc(C#N)cc1	none (no result: GASC-1 inh, A3G deaminase, APOBEC3A inh)
c1cnc2ncc3sccc3c2c1	UCH37 DUB inh 28
O=C(Nc1ccccc1O)c1ccc2c(c1)C(=O)N(N1C(=O)c3ccccc3C1=O)C2=O	none
Fc1ccccc1SCc1nnc(-c2ccccc2Br)o1	UCH37 DUB inh 32
C=CCN1c2ccccc2[C@]23C[C@@H](C(=O)OC)N(C(=O)CC(C)C)C2=NC(C(=O)OC)=C(C(=O)OC)[C@H]13	none
CC(C)C(NC(=O)c1ccc2c(c1)OCO2)C(=O)NN=Cc1ccco1 (stereo not given)	none (no result: GASC-1 inh, A3G deaminase, APOBEC3A inh)
ON=Cc1ccc2ccccc2c1	none (no result: GASC-1 inh, A3G deaminase, APOBEC3A inh)
COC(=O)c1ccc(C=NN2CCN(Cc3ccccc3)CC2)cc1	none (no result: GASC-1 inh, A3G deaminase, APOBEC3A inh)
COc1cc(C(C(=O)NC2CCCCC2)N(C(=O)Cc2c[nH]c3ccccc23)c2ccccc2C)cc(OC)c1OC (stereo not given)	none (no result: UCH37 DUB inh)
OCc1nc2ccccc2n1N=Cc1cccs1	none (no result: GASC-1 inh, A3G deaminase, APOBEC3A inh)
CCN1C(=O)C(C(=O)Nc2ccc(OC)cc2)C2CC1(C)Oc1ccccc12 (stereo not given)	GASC-1 inh 54
Brc1ccccc1-n1nnc(-c2nccs2)n1	UCH37 DUB inh 25
FC(F)(F)c1ccccc1C=NN1CCN(Cc2ccccc2)CC1	none (no result: GASC-1 inh, A3G deaminase, APOBEC3A inh)
CCOC(=O)C1=C(COC(=O)c2ccc([N+](=O)[O-])o2)NC(=O)NC1C (stereo not given)	UCH37 DUB inh 21
COC(=O)C(C)n1cnc2c(cnn2-c2ccc(Cl)cc2)c1=O (stereo not given)	UCH37 DUB inh 30
Brc1ccc(-c2csc(NN=Cc3cccnc3)n2)cc1	none (no result: GASC-1 inh, A3G deaminase, APOBEC3A inh)
C[C@H](CO)N1C[C@H](C)[C@@H](CN(C)S(=O)(=O)c2ccc(F)cc2)Oc2c(NC(=O)CCC(F)(F)F)cccc2C1=O	none
CCCCCCC(=O)N(O)C1CC(=O)N(c2ccc(Cl)cc2)C1=O (stereo not given)	A3G deaminase 41
O=C(NN=Cc1oc(O)c2ccccc12)c1ccccc1	none (no result: GASC-1 inh, A3G deaminase, APOBEC3A inh)
CN(C)/C(CN1CCN(C=O)CC1)=C1\N=C(c2ccccc2)OC1=O	UCH37 DUB inh 20
C=CCOc1c(Br)cc(C=NNC(N)=O)cc1OC	none (no result: GASC-1 inh, A3G deaminase, APOBEC3A inh)
O=c1[nH]c2ccccc2c(=O)n1Cc1ccco1	UCH37 DUB inh 21
O=C(O)c1cccc(-n2cccc2/C=C2/NC(=O)N(c3ccc(Cl)cc3)C2=O)c1	UCH37 DUB inh 27 (no result: GASC-1 inh, A3G deaminase, APOBEC3A inh)
CC1=CC(=C2N=C(c3ccccc3)OC2=O)C=C(C)O1	none
Cc1ccc(/C(O)=C2/C(=O)C(=O)N(CCN3CCOCC3)C2c2cccnc2)cc1 (stereo not given)	none
CC1(c2nnc(Cc3ccccc3)o2)CC(c2ccncc2)=NO1 (stereo not given)	UCH37 DUB inh 21
COc1cccc(SCc2noc(C(=O)NCCN(C)C)c2C(=O)NCCN(C)C)c1	UCH37 DUB inh 32
CC(=O)Nc1ccccc1NC(=O)CC(C)=NNC(=O)c1ccncc1	none (no result: GASC-1 inh, A3G deaminase, APOBEC3A inh)
COc1cccc(-c2noc(Cn3nc(C)c([N+](=O)[O-])c3C)n2)c1	UCH37 DUB inh 24
C/C=C(/C)C(=O)Nc1cccc(C2=NOC3(C2)C[C@H](C(N)=O)N(C(=O)c2ccc(Cl)cc2)C3)c1 (stereo not given in full)	GASC-1 inh inconclusive
O=CN1CCCN(Cc2nc(-c3cccc(Cl)c3)no2)CC1	UCH37 DUB inh 30
O=C1CC(c2ccccc2)CC(O)=C1C=NCCCO (stereo not given)	UCH37 DUB inh 22
CCC(=O)N(C)/C=C1\Sc2ccccc2C1=O	none
CCOc1cccc(N)c1	none
Cc1ccc(C)c(N(C(=O)c2csnn2)C(C(=O)NC2CCCC2)c2cccnc2)c1 (stereo not given)	GASC-1 inh 71
O=c1cc(-c2ccc(O)c(O)c2)oc2c(C3O[C@H](CO)[C@@H](O)[C@H](O)[C@H]3O)c(O)cc(O)c12 (stereo not given in full)	GASC-1 inh 64
COc1cc(/C=C/c2[nH]c(=O)[nH]c(=O)c2[N+](=O)[O-])cc([N+](=O)[O-])c1O	UCH37 DUB inh 21
Cc1ccc(NC(=O)CC2S/C(=N/N=C3CCCc4ccccc43)NC2=O)cc1 (stereo not given)	none (no result: GASC-1 inh, A3G deaminase, APOBEC3A inh)
Cc1ccc(NC2=C(N3CCCCC3)C(=O)c3ccccc3C2=O)cc1	UCH37 DUB inh 23
CCN1C(=NCc2cccc(Cl)c2)N[C@@H](c2cccc(F)c2)C(C(=O)OC)=C1C	none (no result: UCH37 DUB inh)
Cn1cccc1C=Nn1c(-c2ccc(C(C)(C)C)cc2)n[nH]c1=S	none (no result: GASC-1 inh, A3G deaminase, APOBEC3A inh)
CC(=O)Nc1cc(C(=O)O)ccc1S(=O)(=O)c1ccc(C)cc1	none
O=C(NN=C1CCc2ccccc21)C1CC1	none (no result: GASC-1 inh, A3G deaminase, APOBEC3A inh)
O=C(Nc1ccc(OC(F)(F)F)cc1)Nc1cccc([N+](=O)[O-])c1	UCH37 DUB inh 31
O=C(CSC(=S)N1CCCC1)c1ccccc1	none
COc1cc(C=NNc2nc3ccccc3s2)ccc1OC(=O)c1ccccc1F	none (no result: GASC-1 inh, A3G deaminase, APOBEC3A inh)

From PubChem BioAssay
